test: Toxicity liver stage against HepG2, at 10uM; assay type: cell-based; design: test concentration 10 uM, cell line HepG2-A16-CD81EGFP; conditions: human, HepG2-A16-CD81EGFP cells; read-out: INHIBITION
Outline: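 Uninfected HepG2-A16-CD81EGFP cells, 3 × 10^3 per well, 1536-well, plated on prespotted compound at 10 μM final, parasite-free screening media added to match infected plates; puromycin 10 μM positive, DMSO 0.5% negative; run in parallel with 48 h PbLuc assay at 37 °C, 5% CO2; viability by CellTiter-Glo luminescence, normalized to controls.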

Point of comparison: `CCCc1noc(CNC2CCCN(Cc3noc(C4CC4)n3)C2)n1` (configuration not stated), cytotoxicity at 10 µM -13.5%. Against it:
- CN(C)C(=O)C1CCCN1c1ncnc2ccsc12 (configuration not stated) — higher, 4.04%
- COCC(O)CN1CC(C)(C)CN(C(=O)CCc2ccccc2)CC1=O (configuration not stated) — higher, -1.83%
- CCn1cc(-c2nn3c(C(C)C)nnc3s2)c(C)n1 — lower, -14.6%
- CC(C)n1ncc2c1NC(=O)CSC2C(F)(F)F (configuration not stated) — higher, -11.1%
- OC1CN(c2nc3c(C(F)(F)F)cccc3s2)C1 — higher, -8.37%
- Cc1noc(-c2ccc(N3CCCC(C(N)=O)C3)nc2)n1 (configuration not stated) — higher, 9.36%
- O=C1C[C@H]2[C@@H](CCN2C(=O)Cc2cccs2)N1CC1CC1 — higher, 3.2%
- Cc1ccc(CN2CCC3(CCCN(C(=O)N(C)C)C3)C2)cc1 (configuration not stated) — higher, 6.28%
- COCCN1C(=O)CC[C@@H]2[C@H]1CCN2C(=O)N(C)C — higher, 10.7%
- CCS(=O)(=O)N1Cc2nccn2CC(CN2CCCC2)C1 (configuration not stated) — lower, -124%
- CC(C)C(=O)N1CCC12CCCN(C(=O)c1ccnnc1)C2 (configuration not stated) — higher, 7.8%
- Cc1nc(N(C)C)nc2c1COCC21CCN(C(=O)C2CC2)C1 (configuration not stated) — higher, 4.27%
- CC(C)NC(=O)c1cc2c(nc1N(C)C)CCN(S(=O)(=O)C1CC1)CC2 — lower, -149%
- COc1ccc(OC)c(NC(=O)c2nc3ccccc3n(C)c2=O)c1 — higher, -4.71%
- CC(C)(C)n1ncc2c1NC(=O)CC2c1ccsc1 (configuration not stated) — higher, 20.4%
- COc1cccc(CNCc2ccc(F)cc2Cl)c1O — higher, -3.3%
- Cc1nc(N2CCN(C(=O)C3CC3)CC2)c2c(n1)c(C)nn2C — higher, 5.42%
- CNC(=O)C1(CCCc2ccccn2)CN(Cc2nccn2C)C1 — higher, -1.23%
- O=C(CN1CCNC1=O)NCc1ccc2sccc2c1 — higher, 5.05%
- CCCn1nccc1-c1cc(C2CCN(S(C)(=O)=O)CC2)nc(C)n1 — higher, -10.7%
- Cc1n[nH]c(C)c1-c1cnc(CC2CCCN(S(C)(=O)=O)C2)cn1 (configuration not stated) — higher, -7.3%
- Cc1cc(F)cc2c(NCC(C)(C)C(N)=O)c(C#N)cnc12 — higher, -3.25%
- CC(C(=O)N(Cc1ccccc1)CC(F)(F)F)S(C)(=O)=O (configuration not stated) — higher, 11%
- CSCC(C)NS(=O)(=O)c1ccc(C)c(N(C)C)c1 (configuration not stated) — higher, -3.25%
- Cc1ccc(C2CSCCN2C(=O)c2cccnc2)cc1 (configuration not stated) — higher, -4.11%
- Cc1cc(C(=O)NC(C)Cc2ccccc2Cl)n(C)n1 (configuration not stated) — higher, 2.8%
- CCOCCCNc1nc(CS(=O)(=O)c2ccccc2)cs1 — higher, 9.75%
- CC(C)(C)CCS(=O)(=O)NCCc1csc(N2CCCC2)n1 — higher, 8.37%
- Cc1ccc(CN(C(=O)NCC2CCS(=O)(=O)C2)C2CC2)o1 (configuration not stated) — lower, -144%
- CC(C)CC(=O)N1Cc2ccccc2CC1C(=O)Nc1nncs1 (configuration not stated) — lower, -154%
- COc1ccccc1NC(=O)CCNC(=O)c1ccoc1 — higher, 1.66%
- Cc1c(F)cccc1S(=O)(=O)N(C)CC(C)O (configuration not stated) — higher, 4.98%
- Cc1cnn(CCNCC(=O)Nc2ccc(Br)cn2)c1 — higher, 1.9%
- CCOc1cc(NC(=O)N2CCC3(CCOCC3)C2)ccc1C — higher, 2.89%
- CC1CCc2sc(C(=O)Nc3cnn(C)c3)cc2C1 (configuration not stated) — higher, 9.48%
- CC(C)c1csc(NC(=O)NC2CCCN(c3cnn(C)c3)C2)n1 (configuration not stated) — higher, 15%
- COC(=O)c1ccc(N2CCN(C(=O)C(C)C)C(C)C2)cc1 (configuration not stated) — higher, -10.4%
- COc1ccc2c(c1)CCCN2C(=O)CNCC1CN(C)CCO1 (configuration not stated) — higher, 4.78%
- Cc1ccc(C(=O)N(Cc2ccc(F)cc2)C2CC2)c(=O)[nH]1 — higher, -1.4%
- Cn1cc(C2CCCN2CC(=O)N(CCC#N)Cc2ccco2)cn1 (configuration not stated) — higher, -6.18%
- O=C(Cn1cccnc1=O)NCC1Cc2ccccc2O1 (configuration not stated) — higher, -4.62%
- Cc1cc(CN(C)C(=O)NCc2ccnc(OC3CCCC3)c2)no1 — higher, 9.52%
- COc1c(C)cnc(CNC(=O)c2cc(C)nc3onc(C)c23)c1C — higher, -0.947%
- O=C(CCCc1ccccn1)N1CCC(Nc2cccnn2)CC1 — higher, -9.73%
- CCOCCC1(CNC(=O)c2ccncc2)CCC1 — higher, 4.11%
- CC(=O)NCCCOc1c(C)cccc1Cl — higher, 0.238%
- O=C(NCc1cccc(N2CC=CC2)c1)NC1CC1 — higher, 9.34%
- CCCN1CCN(C(=O)c2cnn(-c3ccccc3F)c2)CC1 — higher, 0.313%
- CC(C)CNC(=O)Nc1cccc(CN2CCOC2=O)c1 — higher, -1.1%
- COC(=O)NCC(=O)NC1CC(C)(C)Cc2oc(C)cc21 (configuration not stated) — lower, -20.8%
- COCCN1CCN(CC(=O)N(C)Cc2ccsc2)CC1C (configuration not stated) — lower, -127%
- CN(Cc1cnn(C)c1)C(=O)C1COCC(=O)N1Cc1ccccc1 (configuration not stated) — higher, -4.33%
- CCCN(C(=O)c1cc2c([nH]c1=O)CCCC2=O)C1CCCCC1 — higher, -0.708%
- CC(C)(O)CN1CCN(C(=O)COCC2CC2)CC1 — higher, -9.17%
- CC1CN(c2ccc(CNC(=O)NCc3ccoc3)cn2)CCO1 (configuration not stated) — higher, 4.38%
- COc1ccc(CCN(C)C(=O)c2cc(C(C)=O)c[nH]2)cc1OC — higher, 5.38%
- CCc1cnc(N2CCN(Cc3ccon3)CC2)s1 — higher, 1.16%
- CC(C)OCCn1nnnc1Cc1ccc(Br)cc1 — higher, -5.58%
- CC(O)CN1CCC(CN(C)Cc2cc(C#N)ccc2F)CC1 (configuration not stated) — higher, 2.05%
- COc1ccc(Br)cc1CCC(=O)N1CCSCC1 — higher, 5.48%
- CS(=O)(=O)N1CCCN(c2nccn3cnnc23)CC1 — higher, -8.85%
- CCn1c(C)nnc1CN(C)C1CCN(Cc2nccn2C)C1 (configuration not stated) — higher, 17.8%
- Cc1cnn(CCNCc2ccc(OCc3csc(C)n3)cc2)c1 — higher, -6.32%
- Cc1ccc(-c2ccnc3cc(CC(=O)N4CCN(C)CC4)nn23)cc1 — higher, -1.72%
- O=C(NCc1cccnc1N1CCc2ccccc2C1)c1cc(=O)[nH][nH]1 — higher, 6.99%
- CN(Cc1ccc(C2CC(=O)Nc3n[nH]cc32)o1)S(C)(=O)=O (configuration not stated) — lower, -13.8%
- CC(C)[C@@H]1CN(Cc2cnc3c(S(C)(=O)=O)cnn3c2)C[C@H]1N(C)C — higher, -3.5%
- OC[C@H]1CN(Cc2c(Cl)cncc2Cl)C[C@H]1CN1CCOCC1 — lower, -107%
- Cc1cccc(-c2ncc(CNC(C)CO)cn2)c1 (configuration not stated) — higher, 2.16%
- COc1nc2c(cc1C(=O)NC(C)Cc1cc(C)n[nH]1)CCC2 (configuration not stated) — lower, -137%
- CCSc1ncc(CN2CCN(c3ncc(C)c(N)n3)CC2)cn1 — higher, -4.65%
- Cc1cc(CNC(=O)C2CCN(CC(N)=O)CC2)cc(C)n1 — higher, -3.06%
- CN(CCc1noc(C2CC2)n1)C(=O)CN1C(=O)COc2ccccc21 — lower, -141%
- COc1cnc(N2CCCN(c3ccc(F)cc3)CC2)nc1 — higher, -10.6%
- COCCN(Cc1cnn(C)c1)c1nc(C)nc2sccc12 — lower, -138%
- Cc1nccc(-c2ccccc2)c1C(=O)N1CC[C@](C)(O)[C@H](C)C1 — higher, 3.41%
- COc1cc(N2CCCC(c3nccn3Cc3cscn3)C2)nc(N)n1 (configuration not stated) — higher, -4.66%
- CC(C)CCN1CCNC(=O)C1CC(=O)N1CCc2sccc2C1 (configuration not stated) — higher, -7.01%
- CCCN(CCO)C(=O)C1CCC(=O)N(CCc2ccc(Cl)cc2)C1 (configuration not stated) — higher, -12.5%
- O=C(c1cncc(N2CCC3(CCNCC3)CC2)n1)N1CCCC1 — lower, -14.6%
- CC(C)C(Sc1nncn1C1CC1)C(=O)NCc1cccnc1 (configuration not stated) — higher, -6.86%
- CC(C)Cn1cc(NC(=O)N2CCCC2)cn1 — higher, -5.28%
- COCCCNC(=O)Nc1ccc(-n2cncn2)c(C(F)(F)F)c1 — higher, -6.98%
- CC(C)c1ccc(OCCC(=O)N2CCC(C(=O)N(C)C)CC2)cc1 — lower, -17.5%
- CC(C(=O)NCc1ccnc(N2CCCCCC2)c1)n1cccn1 (configuration not stated) — lower, -15.8%
- CS(=O)(=O)CCN1CCCC1c1noc(C2CC2)n1 (configuration not stated) — higher, -6.82%
- CC(C)(C)c1n[nH]c(C2CN(Cc3nnc(C4CCC4)o3)CCO2)n1 (configuration not stated) — higher, -8.24%
- O=C(Cc1csc(-c2ccsc2)n1)N1CCN(c2cnccn2)CC1 — higher, -7.12%
- CC(O)(CN1CCC(O)CC1)c1cccc(C(F)(F)F)c1 (configuration not stated) — higher, -0.0552%
- O=C(NCCn1ccnc1)N1CCCN(Cc2cccs2)CC1 — lower, -29.7%
- CCN1CCN(CCNC(=O)c2sc(C(C)C)nc2C)CC1 — higher, 6.23%
- CC(=O)N(Cc1noc(C)n1)C1CCN(Cc2ccccn2)C1 (configuration not stated) — higher, -5.82%
- CCOCc1cc(CN2CCn3c(CO)nnc3C2)ccc1OC — lower, -37.2%
- COCC1c2c(cnn2CC2CC2)CCN1Cc1ccsc1 (configuration not stated) — higher, 6.75%
- CC(C)c1cc(=O)[nH]c(C(C)(C)N)n1 — higher, -1.05%
- O=C(COC[C@H]1CC[C@H]2[C@H](CCN2c2ccccn2)O1)N1CCCC1 — higher, 0.748%
- CC(C)Nc1nc2c(cc1C(=O)NCC1CC1)CCN(S(C)(=O)=O)CC2 — higher, -1.48%
- CN(C)CCN1C(=O)CCC12CCCN(C(=O)C1CC=CC1)CC2 (configuration not stated) — higher, 3.7%
- CCN1CCC2(CN(C(=O)N(C)C)CC23CCN(CC2CC2)CC3)C1=O (configuration not stated) — higher, 0.199%
- Cn1ccnc1CN1CCC2(CC1)CCN(Cc1ccoc1)C2 — higher, -6.08%
- Cc1ccc(CN2Cc3nnn(C)c3C(COCc3ccccn3)C2)s1 (configuration not stated) — higher, 7.8%
- Cc1nc(CN2C(=O)CCC23CCN(c2ncccn2)CC3)cs1 — higher, -7.71%
- Cn1cccc1C(=O)N[C@@H]1CN(Cc2ccsc2)[C@@H]2COC[C@@H]21 — higher, 9.9%
- CC(=O)N1CCC2(CC1)CC(N1CCOCC1)c1ccc(C)cc12 (configuration not stated) — lower, -137%
- CN(Cc1ccco1)C1CCC12CCN(C(=O)c1ccnnc1)CC2 (configuration not stated) — higher, 0.081%
- CC(=O)N(C)Cc1nn(C)c2c1CN(Cc1ccsc1)C2 — lower, -134%
- CCn1cc(-n2cc3nc(N4CCOCC4)[nH]cc-3c2=O)cn1 — higher, 3.43%
- CCCn1nccc1NC(=O)CN1CCn2c(nnc2C2CC2)C1 — higher, -8%
- COC(=O)Cn1c(=O)[nH]c2cn(-c3ccc(Br)cc3)c(=O)n21 — higher, 1.4%
- COCc1cccc(C(=O)N2C[C@@H]3CC[C@H]2CN(Cc2cscn2)C3)n1 — higher, 5.01%
- Cc1noc(C)c1C(=O)N1C[C@@H]2CC[C@H]1CN(c1cnccn1)C2 — higher, 8.32%

— ChEMBL document CHEMBL4513216, “Probing the Open Global Health Chemical Diversity Library for Multistage-Active Starting Points for Next-Generation Antimalarials” (ACS Infect Dis, 2020)
